Assay results collected from several papers.
Protocols differ between the studies behind these lines.
Target: Insulin-like growth factor 1 receptor (IGF1R, Homo sapiens, UniProt P08069)

CC(C)(C)c1ccc(-c2nc(CBr)nn2-c2cccc(O)c2)cc1
remaining binding (cell-free assay, competition with immobilised ligand; 10 µM): 95%

O=C(NCCCN1CCOCC1)c1ccc(Nc2ncc(Cl)c(-c3ccc(Cl)s3)n2)cc1
remaining binding (binding, competition with immobilised ligand; 1 µM): 44%

Nc1ncc2c(n1)-c1c([nH]c3ccc(C#CC4CC4)cc13)CCCC2
remaining binding (binding, competition with immobilised ligand; 1 µM): 100%

CC(=O)c1c(NS(C)(=O)=O)c2cc(-c3ccc(Cl)cc3)c(-c3ccc(Cl)cc3Cl)nc2n(C)c1=O
remaining binding (cell-free assay, competition with immobilised ligand; 1 µM): 100%

COc1ncc2cc3ccccc3nc2c1C#N
remaining binding (cell-free assay, competition with immobilised ligand; 5 µM): 86%

CC(C)CC(=O)N1CCc2nc(-c3ccc(Br)cc3)nc(N(C)Cc3ccccc3)c2C1
remaining binding (cell-free assay, competition with immobilised ligand; 0.1 µM): 83%

O=C(Nc1c[nH]nc1C(=O)NC1CCNCC1)c1cc(F)cc(F)c1
remaining binding (binding, competition with immobilised ligand; 1 µM): 100%

c1cnn2ncc(-c3ccnc(N4CCC45COC5)n3)c2c1
remaining binding (binding; 1 µM): 97%

O=C(O)c1cc(-c2ccc(C3CCNCC3)cc2)c2ccc(-c3ccc(C(F)(F)F)cc3)cc2c1
remaining binding (cell-free assay, competition with immobilised ligand; 1 µM): 95%

CN(C)c1nccc(-c2cnn3ncccc23)n1
remaining binding (binding; 1 µM): 100%

O=C(c1ccc(Nc2nccc(-c3cc4ccccc4s3)n2)cc1)N1CCC(N2CCCC2)CC1
remaining binding (binding, competition with immobilised ligand; 1 µM): 100%

C[C@@H]1CN(c2ccc3ncc(-c4ccc5[nH]nc(C6CC6)c5c4)n3n2)C[C@H](C)O1
remaining binding (binding, competition with immobilised ligand; 0.5 µM): 100%

C[C@@H]1CCN(c2nccc(-c3cnn4ncccc34)n2)C1
remaining binding (binding; 1 µM): 53%

CSc1cccnc1N1CCN(Cc2nc3ccccc3[nH]2)CC1
remaining binding (cell-free assay, competition with immobilised ligand; 1 µM): 100%

COc1cnc(Nc2cccc(S(N)(=O)=O)c2)nc1N1CCN(c2ccccc2)C(=O)C1
remaining binding (binding, competition with immobilised ligand; 1 µM): 100%

CN(C)c1ncc(F)c(-c2cnn3ncccc23)n1
remaining binding (binding; 1 µM): 100%

O=C(NCCCN1CCOCC1)c1ccc(Nc2nccc(-c3cc4ccccc4s3)n2)cc1
remaining binding (binding, competition with immobilised ligand; 1 µM): 100%

Cn1nc(C(=O)NCc2ccc(C(=O)O)cc2)cc1-c1ccc2[nH]ccc2c1
remaining binding (cell-free assay, competition with immobilised ligand; 0.1 µM): 91%

N[C@H]1CCN(c2nccc(-c3cnn4ncccc34)n2)C1
remaining binding (binding; 1 µM): 81%

CCOCCn1cc(C(=O)Nc2ccc(-n3nc(-c4cccnc4)cc3C(F)(F)F)cn2)ccc1=O
remaining binding (cell-free assay, competition with immobilised ligand; 1 µM): 96%

FC(F)(F)Oc1cccc(-c2cnc3ccc(-c4ccncc4)nn23)c1
remaining binding (cell-free assay, competition with immobilised ligand; 5 µM): 86%

Cc1cc(NC(=O)c2cccc(S(F)(F)(F)(F)F)c2)cc(-n2ccn3nc(-c4cccnc4)cc23)c1
remaining binding (cell-free assay, competition with immobilised ligand; 1 µM): 100%

CN(CCCC(F)(F)F)c1nccc(-c2cnn3ncccc23)n1
remaining binding (binding; 1 µM): 100%

CN(c1ccnc(CNc2nc(Nc3ccc4c(c3)CC(=O)N4)ncc2C(F)(F)F)n1)S(C)(=O)=O
remaining binding (cell-free assay, competition with immobilised ligand; 1 µM): 100%

Cc1cnn2ncc(-c3ccnc(N(C)C)n3)c2c1
remaining binding (binding; 1 µM): 100%
